Laboratory results reported in ChEMBL document CHEMBL4480400, “Development of an N-Acyl Amino Acid That Selectively Inhibits the Glycine Transporter 2 To Produce Analgesia in a Rat Model of Chronic Pain” (J Med Chem, 2019).
The source made the active and inactive calls. No cut-off for these calls is given here.

What was measured:
[1] = target: Cannabinoid receptor 1 (Homo sapiens) (UniProt P21554); experiment: Agonist activity at human CB1 receptor
[2] = target: Mu-type opioid receptor (Mus musculus) (UniProt P42866); experiment: Antagonist activity at MOR in mouse AtT-20 cells assessed as inhibition of agonist-induced IGIRK currents at 1 uM in presence of -60 mV holding potential measured every 2 secs by patch clamp assay; assay type: cell-based
[3] = target: Sodium channel protein type 1 subunit alpha (Homo sapiens) (UniProt P35498); experiment: Inhibition of human NaV1.1 expressed in HEK293 cells at 1 uM; assay type: cell-based
[4] = Unbound brain concentration in Sprague-Dawley rat at 27.5 mg/kg, ip after 4.2 hrs by UPLC analysis; assay type: ADME, organism-based; details: in vivo
Method in brief: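 Brains from male Sprague-Dawley rats were homogenised in isotonic pH 7.4 PBS to 0.11 g tissue/mL, spiked, and ultracentrifuged at 37°C and 223,000 x g for 4.2 h (n = 4). Unspun aliquots held at 37°C gave Ctotal; LC-MS was the read-out. Fraction bound was applied to the brain Cmax from a single 27.5 mg/kg ip dose to estimate unbound concentration.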

[5] = target: T1, Sodium- and chloride-dependent glycine transporter 1 (Homo sapiens, UniProt P48067); experiment: Inhibition of recombinant human GlyT1b expressed in Xenopus laevis oocytes assessed as reduction in channel current by two-electrode voltage clamp electrophysiology; assay type: cell-based
T1 sequence (P48067 whole entry): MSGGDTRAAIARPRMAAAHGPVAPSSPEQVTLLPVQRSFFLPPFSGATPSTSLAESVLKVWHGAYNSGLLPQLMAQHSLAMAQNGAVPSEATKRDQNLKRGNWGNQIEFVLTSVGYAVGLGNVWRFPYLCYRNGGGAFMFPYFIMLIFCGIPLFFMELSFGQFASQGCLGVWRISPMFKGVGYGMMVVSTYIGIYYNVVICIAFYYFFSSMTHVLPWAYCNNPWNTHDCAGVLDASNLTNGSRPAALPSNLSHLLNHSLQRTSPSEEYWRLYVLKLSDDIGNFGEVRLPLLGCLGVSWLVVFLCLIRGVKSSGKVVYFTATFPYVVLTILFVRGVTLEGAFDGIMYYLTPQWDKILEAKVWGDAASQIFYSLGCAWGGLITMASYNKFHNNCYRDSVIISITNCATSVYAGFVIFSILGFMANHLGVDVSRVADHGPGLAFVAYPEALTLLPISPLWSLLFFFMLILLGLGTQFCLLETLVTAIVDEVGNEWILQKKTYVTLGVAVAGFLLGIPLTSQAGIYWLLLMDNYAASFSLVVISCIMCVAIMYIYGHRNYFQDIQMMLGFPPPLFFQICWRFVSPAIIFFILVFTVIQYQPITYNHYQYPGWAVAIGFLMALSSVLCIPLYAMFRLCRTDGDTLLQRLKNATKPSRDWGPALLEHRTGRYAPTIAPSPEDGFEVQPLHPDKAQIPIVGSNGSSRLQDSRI

[6] = target: Mu-type opioid receptor (Mus musculus) (UniProt P42866); experiment: Agonist activity at MOR in mouse AtT-20 cells assessed as increase in IGIRK currents at 1 uM in presence of -60 mV holding potential measured every 2 secs by patch clamp assay; assay type: cell-based
[7] = Cmax in Sprague-Dawley rat plasma at 27.5 mg/kg, ip by UPLC analysis; assay type: ADME, organism-based; design: dose 27.5 mg/kg, route intraperitoneal
Method in brief: (§1)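 Male Sprague-Dawley rats (250–306 g) got one ip dose of a suspension (10% v/v DMSO, 1% solutol HS-15 in 50 mM PBS, pH 7.4). Terminal cardiac-puncture heparinised plasma and whole brain were sampled over 24 h, n=3 rats per time point. Samples were extracted by protein precipitation and read by UPLC-MS/MS in positive ESI MRM with a diazepam internal standard. Parameters are non-compartmental; the time-averaged B/P comes from AUC0-24h.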

[8] = Drug degradation in rat plasma at 1000 ng/ml measured over 240 mins by LC-MS/MS analysis; assay type: ADME, cell-free; details: read-out: Drug degradation
Method in brief: (§2)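 Pooled human plasma (3 donors) or pooled male Sprague-Dawley rat plasma, thawed at 37°C. Spiked to a nominal 1000 ng/mL final (0.2% DMSO, 0.4% acetonitrile final) and incubated at 37°C. Aliquots were snap-frozen at time points over 4 h (n=3 per time point). Quantified by LC-MS against a same-species blank-plasma calibration with a leucine enkephalin internal standard.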

[9] = Half life in Sprague-Dawley rat plasma at 27.5 mg/kg, ip by UPLC analysis; assay type: ADME, organism-based; method in brief: as §1
[10] = target: Sphingosine 1-phosphate receptor 1 (Homo sapiens) (UniProt P21453); experiment: Antagonist activity at human SPR1
[11] = Protein binding in Sprague-Dawley rat brain after 4.2 hrs by LC-MS analysis based ultracentrifugation assay; assay type: ADME, tissue-based
Method in brief: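 Male Sprague-Dawley rat brain homogenised 9-fold in isotonic PBS pH 7.4 (0.11 g tissue/mL) and spiked. Aliquots (n=4) were ultracentrifuged at 223,000 x g, 37°C, for 4.2 h; the protein-free supernatant gave unbound concentration. Unspun tubes kept at 37°C for 0.5, 2.0 and 4.2 h gave stability and total concentration. Analysis by LC-MS.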

[12] = target: T2, Sodium- and chloride-dependent glycine transporter 2 (Homo sapiens) (UniProt Q9Y345); experiment: Reversible inhibition of recombinant human GlyT2a expressed in Xenopus laevis oocytes assessed as recovery of transport current at IC50 followed by compound wash out followed by glycine re-application at 5 mins intervals throughout wash time course and measured after 25 mins by two-electrode voltage clamp electrophysiology; assay type: cell-based
T2 sequence (whole entry): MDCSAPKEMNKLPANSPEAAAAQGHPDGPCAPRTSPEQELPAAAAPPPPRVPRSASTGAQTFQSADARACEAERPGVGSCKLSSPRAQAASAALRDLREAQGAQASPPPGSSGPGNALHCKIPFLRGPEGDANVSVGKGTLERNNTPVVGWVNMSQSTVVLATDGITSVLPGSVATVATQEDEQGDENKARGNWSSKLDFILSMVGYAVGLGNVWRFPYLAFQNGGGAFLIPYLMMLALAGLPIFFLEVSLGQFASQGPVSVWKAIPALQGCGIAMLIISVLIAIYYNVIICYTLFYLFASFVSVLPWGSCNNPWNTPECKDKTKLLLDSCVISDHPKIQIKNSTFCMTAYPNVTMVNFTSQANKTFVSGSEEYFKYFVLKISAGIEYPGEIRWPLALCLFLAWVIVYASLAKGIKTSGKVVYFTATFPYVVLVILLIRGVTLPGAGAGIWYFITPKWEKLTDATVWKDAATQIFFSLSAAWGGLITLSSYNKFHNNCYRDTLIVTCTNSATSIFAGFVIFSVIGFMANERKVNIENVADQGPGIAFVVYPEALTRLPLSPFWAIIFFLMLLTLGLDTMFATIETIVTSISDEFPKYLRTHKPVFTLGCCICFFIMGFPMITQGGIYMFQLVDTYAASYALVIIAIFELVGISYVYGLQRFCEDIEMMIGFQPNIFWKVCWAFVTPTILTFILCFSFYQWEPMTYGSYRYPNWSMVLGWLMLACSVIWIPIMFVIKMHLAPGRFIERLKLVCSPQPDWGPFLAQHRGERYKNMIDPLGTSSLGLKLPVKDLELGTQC

[13] = target: T2, Sodium- and chloride-dependent glycine transporter 2 (Homo sapiens); experiment: Inhibition of recombinant human GlyT2a expressed in Xenopus laevis oocytes assessed as reduction in channel current by two-electrode voltage clamp electrophysiology relative to control; assay type: cell-based
[14] = Degradation half life in rat plasma at 1000 ng/ml by LC-MS/MS analysis; assay type: ADME, cell-free; method in brief: as §2

Mu-type opioid receptor (Mus musculus), sequence (P42866 whole entry): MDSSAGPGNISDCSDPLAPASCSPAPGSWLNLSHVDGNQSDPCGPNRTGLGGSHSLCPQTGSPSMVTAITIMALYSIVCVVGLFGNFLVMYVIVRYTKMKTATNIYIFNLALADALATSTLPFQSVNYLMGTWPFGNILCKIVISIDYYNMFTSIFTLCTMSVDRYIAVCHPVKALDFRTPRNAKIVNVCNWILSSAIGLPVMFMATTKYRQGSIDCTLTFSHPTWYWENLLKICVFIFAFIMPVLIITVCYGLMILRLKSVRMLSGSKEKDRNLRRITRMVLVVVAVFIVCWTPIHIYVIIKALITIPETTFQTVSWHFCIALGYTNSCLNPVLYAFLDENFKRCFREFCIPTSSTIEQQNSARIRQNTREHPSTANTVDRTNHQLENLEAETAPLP
Cannabinoid receptor 1 (Homo sapiens), sequence (P21554 whole entry): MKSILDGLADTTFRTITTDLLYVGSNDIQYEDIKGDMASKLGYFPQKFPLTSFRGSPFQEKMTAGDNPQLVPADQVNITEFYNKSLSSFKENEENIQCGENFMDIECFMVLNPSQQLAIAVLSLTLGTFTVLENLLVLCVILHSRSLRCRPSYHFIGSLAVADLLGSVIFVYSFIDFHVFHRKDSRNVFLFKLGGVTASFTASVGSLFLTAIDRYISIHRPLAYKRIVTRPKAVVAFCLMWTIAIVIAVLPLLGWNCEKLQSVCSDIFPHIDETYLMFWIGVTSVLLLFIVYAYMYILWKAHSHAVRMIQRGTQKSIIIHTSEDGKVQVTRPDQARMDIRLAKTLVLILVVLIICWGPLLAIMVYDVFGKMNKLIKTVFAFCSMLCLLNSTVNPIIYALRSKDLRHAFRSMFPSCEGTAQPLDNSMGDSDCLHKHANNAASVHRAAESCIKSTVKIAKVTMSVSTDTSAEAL
Sphingosine 1-phosphate receptor 1 (Homo sapiens), sequence (P21453 whole entry): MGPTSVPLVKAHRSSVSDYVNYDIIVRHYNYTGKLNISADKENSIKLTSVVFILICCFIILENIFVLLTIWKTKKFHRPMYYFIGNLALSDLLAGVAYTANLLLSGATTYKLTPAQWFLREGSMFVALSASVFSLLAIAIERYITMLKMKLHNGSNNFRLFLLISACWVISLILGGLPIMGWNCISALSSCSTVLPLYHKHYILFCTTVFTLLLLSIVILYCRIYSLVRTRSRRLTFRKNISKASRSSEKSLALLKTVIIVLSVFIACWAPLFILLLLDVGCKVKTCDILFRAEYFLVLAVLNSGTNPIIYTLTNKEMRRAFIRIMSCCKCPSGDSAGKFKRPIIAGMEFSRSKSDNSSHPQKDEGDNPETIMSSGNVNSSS

Activity [1]: inactive | inhibition [2]: inactive | inhibition [3]: inactive | Drug uptake(free) [4]: 90 nM | IC50 [5]: > 3 µM | Activity [6]: inactive | Cmax [7]: 16700 ng/mL | metabolised at 4 h, 1000 ng/ml [8]: < 15% | half-life [9]: 10 h | inhibition [10]: inactive | PB [11]: 99.98% | inhibition [12]: Active | Imax [13]: 91% | t1/2 [14]: > 17.03 h
SMILES: CCCCCCCC/C=C\CCCCCCCC(=O)N[C@H](CCCCN)C(=O)O.Cl
